Experimental data published in ChEMBL document CHEMBL3779860, “A Designed Tryptophan- and Lysine/Arginine-Rich Antimicrobial Peptide with Therapeutic Potential for Clinical Antibiotic-Resistant Candida albicans Vaginitis” (J Med Chem, 2016).
Active and inactive are the calls of the source. The calls are words filed in the database; no cut-off is given here.

Assays:
Candida albicans [1] = assay: Effect on cell morphology in antibiotic resistant Candida albicans clinical isolate 08030809 assessed as intracellular inclusions at MIC to 2.5 times MIC after 30 mins by scanning electron microscopy; assay type: functional, organism-based
Outline: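 Exponential-phase C. albicans 08030809 was washed in PBS and resuspended in Sabouraud medium. Cells were treated 30 min at 37°C alongside a vehicle control. They were then fixed in 2.5% glutaraldehyde (4°C, 2 h) and 1% osmium tetroxide, dehydrated through graded ethanol, freeze-dried from tert-butanol, gold-coated and imaged by SEM. Images are typical of three experiments.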

Candida albicans [2] = assay: Antimicrobial activity against antibiotic resistant Candida albicans clinical isolate 08032821 compound treated in PBS solution measured after 36 hrs by disc diffusion method; assay type: functional; conditions: isolate 08032821, 36 h
Outline: (§1)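 Salt-tolerance test: peptide at 2 mg/mL was prepared in sterile ddH2O, in 150 mM NaCl, or in PBS (150 mM NaCl, 2.7 mM KCl, 1.5 mM KH2PO4, 8 mM K2HPO4, pH 7.2). Anti-C. albicans activity was then assessed by inhibition zone on Sabouraud medium with 0.7% agar.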

Candida albicans [3] = assay: Antimicrobial activity against antibiotic resistant Candida albicans clinical isolate 08030809 compound treated in NaCl solution measured after 36 hrs by disc diffusion method; assay type: functional; conditions: isolate 08030809, 36 h; outline: as §1
Candida albicans [4] = assay: Antimicrobial activity against antibiotic resistant Candida albicans clinical isolate 08032821 compound treated in NaCl solution measured after 36 hrs by disc diffusion method; assay type: functional; conditions: isolate 08032821, 36 h; outline: as §1
Candida albicans [5] = assay: Antimicrobial activity against antibiotic resistant Candida albicans clinical isolate 08032815 compound treated in double distilled water measured after 36 hrs by disc diffusion method; assay type: functional; conditions: isolate 08032815, 36 h; outline: as §1
HEK293 = assay: Cytotoxicity against HEK293 cells assessed as cell viability at 0.39 to 100 ug/ml after 24 hrs by MTT assay; assay type: cell-based; conditions: human, hek293, 24 h
Outline: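 HEK293 seeded at 1 × 10^5 cells/mL in DMEM with 10% fetal calf serum and penicillin-streptomycin, 37 °C, 5% CO2. Cells exposed to sample for 24 h, then given MTT (5 mg/mL); formazan dissolved in DMSO and read at 570 nm. Done in triplicate.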

Candida albicans [6] = assay: Antimicrobial activity against antibiotic resistant Candida albicans clinical isolate 08022821 after 16 hrs by broth dilution method; assay type: functional; conditions: isolate 08022821, 16 h
Outline: (§2)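 Broth microdilution in Sabouraud liquid medium. Samples are stocks in 0.9% NaCl, 10 µL added to 90 µL broth plus 100 µL of 2 × 10^5 CFU/mL yeast suspension. Incubated 16 h at 28°C, growth read by A600. MIC is the lowest concentration completely inhibiting growth; mean of three independent experiments.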

Candida albicans [7] = assay: Antimicrobial activity against antibiotic resistant Candida albicans clinical isolate 08030809 assessed as clone count at MIC after 1 min by colony counting assay (reference value: 62 +/- 7 CFU); assay type: functional
[8] = Hemolytic activity in human RBC after 30 mins; assay type: ADME, cell-based, Erythrocyte
Outline: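 Serial dilutions were incubated with human erythrocytes for 30 min at 37°C. Supernatant absorbance was read at 540 nm after centrifugation. Hemolysis is expressed as % of the 1% Triton X-100 lysis value, pooled from three independent experiments. The highest concentration tested was 320 µg/mL.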

Candida albicans [9] = assay: Antimicrobial activity against Candida albicans ATCC 2002 assessed as inhibition of yeast growth after 16 hrs by broth dilution method; assay type: functional; conditions: ATCC 2002, 16 h; outline: as §2
Candida albicans [10] = assay: Antimicrobial activity against antibiotic resistant Candida albicans clinical isolate 08030809 assessed as clone count at MIC after 3 hrs by colony counting assay (reference value: 3687 +/- 543 CFU); assay type: functional
Candida albicans [11] = assay: Antimicrobial activity against antibiotic resistant Candida albicans clinical isolate 08030809 assessed as clone count at 5 times MIC after 6 hrs by colony counting assay (reference value: 14536 +/- 2467 CFU); assay type: functional
Candida albicans [12] = assay: Antimicrobial activity against antibiotic resistant Candida albicans clinical isolate 08030809 assessed as clone count at 10 times MIC after 6 hrs by colony counting assay (reference value: 14536 +/- 2467 CFU); assay type: functional
Candida albicans [13] = assay: Antimicrobial activity against antibiotic resistant Candida albicans clinical isolate 08030809 assessed as clone count at 5 times MIC after 1 min by colony counting assay (reference value: 62 +/- 7 CFU); assay type: functional
Mus musculus [14] = assay: Antiinflammatory activity in antibiotic resistant Candida albicans clinical isolate 08030809 induced mouse vaginitis model assessed as microabscess number in vaginal tissue at 20 ug administered as intravaginal instillation measured on day 6 by hematoxylin-eosin staining based microscopic method (reference value: 61); assay type: functional, Vagina
Outline: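 Mice given weekly subcutaneous estradiol valerate (0.5 mg in 0.1 mL vegetable oil) 72 h before infection. Infected intravaginally with 20 µL of 10^7 CFU/mL C. albicans 08030809. Intravaginal instillation of 20 µL daily for 16 days. Vaginal canals excised after lavage, formalin-fixed, paraffin-embedded, HE-stained. Microabscesses counted per high-power field over 6 fields per section, three independent experiments.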

Mus musculus [15] = assay: Antiinflammatory activity in antibiotic resistant Candida albicans clinical isolate 08030809 induced mouse vaginitis model assessed as reduction in IL-1beta secretion in vaginal tissue administered as intravaginal instillation measured on day 10 by ELISA; assay type: functional, organism-based; conditions: Vagina
Outline: (§3)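 Same estradiol-primed mouse model, infected intravaginally with C. albicans 08030809 and treated by intravaginal instillation (20 µL/mouse). Vaginal canals excised on day 10 of treatment and homogenised in 0.9% NaCl. Supernatant taken after 2,000 g for 15 min. TNF-α, IL-6, IL-1β and IL-10 measured by ELISA. Mean ± SE of three independent experiments; unpaired t-test versus vehicle.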

Candida albicans [16] = assay: Antimicrobial activity against antibiotic resistant Candida albicans clinical isolate 08030809 assessed as clone count at 10 times MIC after 10 mins by colony counting assay (reference value: 102 +/- 11 CFU); assay type: functional
Mus musculus [17] = assay: Antiinflammatory activity in antibiotic resistant Candida albicans clinical isolate 08030809 induced mouse vaginitis model assessed as reduction in TNF-alpha secretion in vaginal tissue at 50 ug administered as intravaginal instillation measured on day 10 by ELISA; assay type: functional, Vagina; outline: as §3
Mus musculus [18] = assay: Antiinflammatory activity in antibiotic resistant Candida albicans clinical isolate 08030809 induced mouse vaginitis model assessed as reduction in IL-6 secretion in vaginal tissue at 20 ug administered as intravaginal instillation measured on day 10 by ELISA; assay type: functional, Vagina; outline: as §3
Mus musculus [19] = assay: Antiinflammatory activity in antibiotic resistant Candida albicans clinical isolate 08030809 induced mouse vaginitis model assessed as reduction in IL-10 secretion in vaginal tissue at 50 ug administered as intravaginal instillation measured on day 10 by ELISA; assay type: functional, Vagina; outline: as §3
Candida albicans [20] = assay: Antimicrobial activity against antibiotic resistant Candida albicans clinical isolate 08030809 in mouse vaginitis model assessed as decrease in colony count in lavage liquid of vagina at 20 ug administered as intravaginal instillation measured on day 16; assay type: functional
Candida albicans [21] = assay: Antimicrobial activity against antibiotic resistant Candida albicans clinical isolate 08030809 in mouse vaginitis model assessed as decrease in colony count in lavage liquid of vagina at 50 ug administered as intravaginal instillation measured on day 11; assay type: functional
Candida albicans [22] = assay: Antimicrobial activity against antibiotic resistant Candida albicans clinical isolate 08030809 in mouse vaginitis model assessed as decrease in colony count in lavage liquid of vagina administered as intravaginal instillation measured on day 1, 6, 11, 16; assay type: functional, organism-based

H-VKRWKKWRWKWKKWV-NH2
Activity (Candida albicans [1]): Active
MIC (Candida albicans [2]): 2.65 µg/mL
MIC (Candida albicans [3]): 1.4 µg/mL
MIC (Candida albicans [4]): 2.65 µg/mL
MIC (Candida albicans [5]): 2.79 µg/mL
Activity (HEK293): Non-toxic
MIC (Candida albicans [6]): 3.13 µg/mL
Activity (Candida albicans [7]): 18 CFU
HC10 ([8]; erythrocyte, 0.5 h): > 320 µg/mL
HC50 at 0.5 h ([8]; red blood cells): > 320 µg/mL
MIC (Candida albicans [9]): 0.59 µg/mL
Activity (Candida albicans [10]): 0 CFU
Activity (Candida albicans [11]): 0 CFU
Activity (Candida albicans [12]): 0 CFU
Activity (Candida albicans [13]): 10 CFU
Activity (Mus musculus [14]): 16
Activity (Mus musculus [15]): Dose-dependent effect
Activity (Candida albicans [16]): 4 CFU
inhibition (INH) (Mus musculus [17]): 53%
inhibition (INH) (Mus musculus [18]): 46%
inhibition (INH) (Mus musculus [19]): 45%
inhibition (INH) (Candida albicans [20]): 71%
inhibition (INH) (Candida albicans [21]): 66%
inhibition (Candida albicans [22]): Dose-dependent effect
